# In the library only some 1.8% were active in any assay of this set; here they are far more common.
# EBI2 antag: EBI2 receptor antagonists, beta-arrestin recruitment, primary screen, cell-based, luminescence, 7a,25-OHC stimulation, uHTS; G-protein coupled receptor 183 (Homo sapiens), P32249; 7a,25-OHC stimulated; inhibition, % at 5 µM; hit rate 0.81% among 360,000; AID 651636, 2012; in the data active = inhibition above about 38%;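 note: enzyme fragment complementation signal reports receptor beta-arrestin coupling in cells; 0% = agonist plus DMSO wells and 100% = wells without agonist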
# CXCR6 inh: CXCR6 receptor inhibitors, primary screen, cell-based, beta-arrestin, luminescence, CHO-K1 PathHunter, 1536-well; C-X-C chemokine receptor type 6 (Homo sapiens), O00574; inhibition, % at 20 µM; hit rate 0.36% among 360,000; AID 602244, 2012; in the data active = inhibition above about 34%, passing the limit was not always enough;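 note: antagonist mode with CXCL16 agonist at 10 nM final; 0% = 10 nM CXCL16 with DMSO and 100% = unstimulated wells without agonist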
# APJ agonist: agonists of human apelin receptor APJ, primary screen, CHO-K1 cells, PathHunter beta-arrestin, luminescence | hit rate 0.11% among 330,000 | 0% DMSO wells, 100% apelin | activation, % at 20 µM | P35414;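 active = activation more than six SD over the plate average, tested at 20 µM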;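 note: 0% = DMSO alone and 100% = apelin-13 at 10 nM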
#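 Test system: CHO-K1 APJ beta-arrestin complementation cell line | Compound: Single test compound dose, 20 µM final, 1% DMSO | Incubation: Compound 90 min 25 °C, reagent 1 h | Measured by: beta-gal luminescence | Read-out basis: APJ–arrestin association signal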
# APJ antagonist: antagonists of human apelin receptor APJ, primary screen, CHO-K1 cells, beta-arrestin complementation, luminescence | inhibition, % at 20 µM | hit rate 0.32% among 330,000 | AID 2521, 2010;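 active = inhibition above about 40% at 20 µM, limit read from the data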;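 note: cells challenged with 10 nM apelin-13 agonist together with compound; plate controls were apelin-13 plus DMSO wells for no effect and DMSO wells lacking apelin-13 for full effect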
# Beta2AR agonist: beta2AR agonists driving receptor internalization, primary screen, cell-based, FAP fluorogen, flow cytometry | Beta-2 adrenergic receptor (Homo sapiens), P07550 | Am2.2-beta2AR cells | response, % (concentration not given with the values) | hit rate 0.43% among 340,000 | AID 504454, 2011;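 active = response above a set limit, near 3 SD of response in nonfluorescent compounds, cut at about 42% in these data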
# CCR6 antagonist: CCR6 receptor antagonists, primary screen, cell-based, CHO-K1, luminescence, beta-arrestin, uHTS | hit rate 0.49% among 340,000 | CHO-K1 CCR6 PathHunter beta-arrestin, CCL20-stimulated | C-C chemokine receptor type 6 (Homo sapiens), P51684 | inhibition, % at 20 µM;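 active = compounds whose inhibition of the agonist-driven luminescence signal at 20 µM reaches about 50%, limit read from the data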;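 note: cells stimulated with CCL20 at 14 nM final; plate controls were DMSO with CCL20 for no effect and DMSO without agonist for full effect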
# Target sequence (P51684 whole entry, looked up): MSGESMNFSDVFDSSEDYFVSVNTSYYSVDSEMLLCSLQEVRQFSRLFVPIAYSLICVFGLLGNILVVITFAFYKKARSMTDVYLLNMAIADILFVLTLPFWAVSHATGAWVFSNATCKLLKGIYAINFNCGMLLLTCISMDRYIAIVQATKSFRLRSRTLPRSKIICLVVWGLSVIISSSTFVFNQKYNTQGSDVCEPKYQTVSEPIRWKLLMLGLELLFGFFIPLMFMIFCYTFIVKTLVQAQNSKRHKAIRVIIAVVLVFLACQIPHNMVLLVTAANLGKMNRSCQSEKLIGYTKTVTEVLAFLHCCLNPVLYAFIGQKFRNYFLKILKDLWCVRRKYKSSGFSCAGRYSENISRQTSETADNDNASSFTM
# EBI2 conf: EBI2 antagonist hit retest, beta-arrestin, confirmation, cell-based, single concentration, luminescence, 7a,25-OHC stimulation; inhibition, % at 5 µM; hit rate 29% among 2,400; 7a,25-OHC antagonism; shares compounds with EBI2 antag; AID 651997, 2013;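 active = inhibition of at least 50%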
# EBI2 ag: EBI2 agonist activity of antagonist hits, confirmation, counter-screen for EBI2 antagonist project, cell-based, single concentration, agonist mode, luminescence. activation, % at 5 µM. shares compounds with EBI2 antag. AID 652000, 2013. 2,400 tested, under 10 active. EBI2-expressing cells, 60 min; 0% vehicle, 100% 7α,25-dihydroxycholesterol control;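 active = activation of at least 50%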
# bGal cs: E. coli beta-galactosidase enzyme inhibition, confirmation, counter-screen for EBI2 antagonist project, biochemical, luminescence, single concentration. AID 652176, 2013. hit rate 1% among 2,400. purified beta-galactosidase, luminescent Galacton Star, 15 min. inhibition, % at 5 µM. shares compounds with EBI2 antag;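 active = replicate-average signal at least 3 plate SD below neutral wells, shown as high inhibition, flagging enzyme-inhibiting false positives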;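 note: 0% = DMSO wells with enzyme and 100% = wells lacking enzyme; higher means stronger loss of beta-gal luminescence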
# * = called active by the depositor; nt = not tested or not shown.
SMILES,EBI2 antag,CXCR6 inh,APJ agonist,APJ antagonist,Beta2AR agonist,CCR6 antagonist,EBI2 conf,EBI2 ag,bGal cs
CC(=O)Nc1cc(-c2cccnc2)cn2c(-c3cccc(C(F)(F)F)c3)cnc12,29,5,nt,nt,nt,nt,nt,nt,nt
O=C(Nc1cccc(F)c1)N1CCC(c2ccccc2)CC1,67*,-1,-3,1,-1,13,41,0,-9
CCOc1ccc(NC(=S)Nc2ccc(C)c([N+](=O)[O-])c2)cc1,65*,0,-4,6,-2,-2,66*,1,8
Cc1ccc(C)c(OCCC(=O)N2CCN(S(=O)(=O)c3cc(F)ccc3F)CC2)c1,46*,4,-4,4,2,0,32,4,5
CCOc1ccc(NC(=S)Nc2cc(OC)c(Cl)cc2OC)cc1,65*,5,-3,9,1,13,19,-2,-4
CC(OC(=O)Nc1ccccc1)C(=O)OC1CCCCC1 (configuration not stated),1,-8,nt,nt,-5,15,nt,nt,nt
COc1ccc(CNC(=O)N2CCN(c3cccc(C)c3C)CC2)cc1OC,36,4,1,7,-7,4,nt,nt,nt
COc1cccc(NC(=O)CN(C)C(=O)c2ccc(Cl)c(S(=O)(=O)N3CCCCCC3)c2)c1,11,-3,-3,3,0,16,nt,nt,nt
Cc1[nH]c2ccc(C(=O)N3CCN(c4ccc(F)cc4)CC3)cc2c1C,78*,1,-4,-27,4,-5,72*,1,11
CN1CCN(c2ccc(CNC(=O)C3(C)Cc4c(-c5ccc6c(c5)OCO6)ccnc4O3)cc2)CC1 (configuration not stated),5,2,nt,nt,nt,nt,nt,nt,nt
O=C1CC(c2ccccc2)CC2=C1C=Nc1ccccc1N2 (configuration not stated),53*,8,2,15,-8,-8,21,1,1
c1ccc2c(c1)Cc1ccccc1O2,-8,-6,3,10,3,-4,nt,nt,nt
Cc1ccc(S(=O)(=O)N2CCN(C(=O)COc3ccc(Br)cc3)CC2)cc1,94*,-6,-3,-3,1,27,72*,-1,-14
c1coc(Cn2c(SCc3nc4ccccc4[nH]3)nnc2-c2cccs2)c1,0,-2,8,13,-7,-6,nt,nt,nt
COC(=O)[C@]12CCCCC=C1N(Cc1ccc(Cl)cc1Cl)C(=O)[C@H](CC(=O)N1CCCC1)C2,6,4,nt,nt,nt,nt,nt,nt,nt
Cc1c(C(=O)Nc2ccccc2)sc2nc(-c3ccccc3)cn12,44*,-10,2,-18,11,13,31,2,1
CCOc1cc2[nH]c(=S)n(CCCCC(=O)NCc3ccco3)c(=O)c2cc1OCC,4,-2,-5,-12,22,-1,nt,nt,nt
O=C1c2cccc(O)c2C(=O)c2c(O)cccc21,nt,nt,19,-24,nt,nt,nt,nt,nt
N#Cc1cc2cc(Cl)ccc2[nH]c1=O,-1,-3,nt,nt,nt,nt,nt,nt,nt
O=C(/C=C/c1ccco1)N1CCN(S(=O)(=O)/C=C/c2ccccc2)CC1,79*,-2,3,-25,-1,-1,48,3,2
Cc1ccc(CNC(=O)C2CCC(CNc3c(N4CCC(C)CC4)c(=O)c3=O)CC2)cc1 (configuration not stated),84*,5,-2,-2,-18,9,57*,1,12
O=C(/C=C/c1ccc(Cl)cc1)N1CCN(Cc2ccccc2)CC1,97*,0,0,-3,-11,-1,89*,2,0
CCN(CC)c1ccc(NC(=O)/C=C\c2ccccc2Cl)cc1,49*,13,-2,9,11,24,47,1,12
O=c1[nH]cc(F)c(=O)n1C1OC(CO)C(O)C1O (configuration not stated),-1,4,nt,nt,nt,nt,nt,nt,nt
CCOc1cc(/C=N/NC(=O)c2nnn(-c3nonc3N)c2C)ccc1OCc1ccc(F)cc1,52*,0,-1,19,20,-11,34,-1,-12
SMILES,EBI2 antag,CXCR6 inh,APJ agonist,APJ antagonist,Beta2AR agonist,CCR6 antagonist,EBI2 conf,EBI2 ag,bGal cs
COc1ccc(C(C(=O)NCc2ccccc2)n2c(-c3ccccn3)nc3ccccc32)cc1 (configuration not stated),3,nt,nt,nt,nt,nt,nt,nt,nt
O=C(NCc1cccs1)C(=O)NCC(c1ccco1)N1CCN(c2ccccc2F)CC1 (configuration not stated),52*,-8,-3,8,2,14,22,2,4
COc1ccc(N2CCN(C(=O)c3ccc4[nH]c(C)c(C)c4c3)CC2)cc1,85*,-4,5,-33,-4,8,73*,1,-7
COc1ccc(/C=N/NC(=O)NC23CC4CC(CC(C4)C2)C3)c(OC)c1,33,1,-3,-13,0,14,nt,nt,nt
COc1ccc(/C=C/c2ccc3c(Br)ccc(O)c3n2)cc1,2,9,-1,-1,-5,22,nt,nt,nt
CC1CCCC(C)N1C(=O)CN1C(=O)NC2(CCCCCC2)C1=O (configuration not stated),7,0,nt,nt,nt,nt,nt,nt,nt
CCCCSc1nc(O)c(C2OC(=O)c3c2ccc(OC)c3OC)c(=O)n1-c1ccccc1 (configuration not stated),-3,15,-4,-12,5,18,nt,nt,nt
CC1(C)C2CCC1(C)C(NC(=O)/C=C/c1ccccc1)C2 (configuration not stated),46*,-1,-2,-1,-1,10,43,0,2
COCOCCn1cc(CN2CCS(=O)(=O)N(Cc3ccc(-c4ccc(Cl)c(Cl)c4)cc3)C(C(C)C)C2=O)nn1 (configuration not stated),26,-6,nt,nt,nt,nt,nt,nt,nt
O=C(NCc1ccc(Cl)cc1)N1CCN(Cc2ccccc2)CC1,16,1,4,-22,-1,5,nt,nt,nt
CN1CCN(C(=O)/C=C/c2ccc(Cl)cc2)CC1,93*,7,0,15,-1,-4,79*,4,5

# High-throughput results deposited in PubChem by several laboratories.
